In ChEMBL document CHEMBL1949585, “Design, synthesis and evaluation of telomerase inhibitory, hTERT repressing, and anti-proliferation activities of symmetrical 1,8-disubstituted amidoanthraquinones” (Eur J Med Chem, 2012):

Columns and labels:
[1] = Cytotoxicity against human H1299 cells assessed as cell growth at 1 uM after 48 hrs by MTT assay; assay type: functional; settings: NCI-H1299, 48 h, read-out: Activity
Method in brief: (§1)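 H1299 non-small lung cancer cells were grown in RPMI 1640 with 10% FBS and penicillin/streptomycin at 37 °C in 5% CO2. About 2×10³ cells were seeded per well and held 24 h, then washed with PBS and given fresh medium. Compound, freshly dissolved in DMSO and diluted in complete medium, was added for 48 h. MTT was read at 550 nm after SDS/DMF lysis at 37 °C for 16 h. Values are from three experiments, untreated = 100%, ±SD.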

[2] = Cytotoxicity against human H1299 cells assessed as cell growth at 10 uM after 48 hrs by MTT assay; assay type: functional; settings: NCI-H1299, 48 h, read-out: Activity; method in brief: as §1
[3] = Cytotoxicity against human H1299 cells assessed as cell growth at 100 uM after 48 hrs by MTT assay; assay type: functional; settings: NCI-H1299, 48 h, read-out: Activity; method in brief: as §1
CCRF-CEM = assay: Cytotoxicity against human CCRF-CEM cells assessed as cell growth at 10 uM relative to control; assay type: functional; settings: read-out: Activity
Method in brief: (§2)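 Single-concentration screen in the NCI 60 human tumour cell line panel covering nine cancer types. Values are the mean growth percentage of compound-treated cells, with untreated control cells set as 100%.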

HL-60(TB) = assay: Cytotoxicity against human HL-60(TB) cells assessed as cell growth at 10 uM relative to control; assay type: functional; settings: read-out: Activity
Method in brief: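 Tested in the NCI 60 human tumour cell line panel, covering nine cancer cell types, at a single concentration. The value is the mean growth percentage of treated cells, with untreated control cells taken as 100%.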

K562 = assay: Cytotoxicity against human K562 cells assessed as cell growth at 10 uM relative to control; assay type: functional; settings: read-out: Activity; method in brief: as §2
MOLT-4 = assay: Cytotoxicity against human MOLT4 cells assessed as cell growth at 10 uM relative to control; assay type: functional; settings: read-out: Activity; method in brief: as §2
RPMI-8226 = assay: Cytotoxicity against human RPMI8226 cells assessed as cell growth at 10 uM relative to control; assay type: functional; settings: read-out: Activity; method in brief: as §2
A549 = assay: Cytotoxicity against human A549 cells assessed as cell growth at 10 uM relative to control; assay type: functional; settings: read-out: Activity; method in brief: as §2
HOP-62 = assay: Cytotoxicity against human HOP62 cells assessed as cell growth at 10 uM relative to control; assay type: functional; settings: read-out: Activity; method in brief: as §2
HOP-92 = assay: Cytotoxicity against human HOP92 cells assessed as cell growth at 10 uM relative to control; assay type: functional; settings: read-out: Activity; method in brief: as §2
NCI-H23 = assay: Cytotoxicity against human NCI-H23 cells assessed as cell growth at 10 uM relative to control; assay type: functional; settings: read-out: Activity; method in brief: as §2
COLO 205 = assay: Cytotoxicity against human COLO205 cells assessed as cell growth at 10 uM relative to control; assay type: functional; settings: read-out: Activity; method in brief: as §2
HCC 2998 = assay: Cytotoxicity against human HCC2998 cells assessed as cell growth at 10 uM relative to control; assay type: functional; settings: read-out: Activity; method in brief: as §2
HCT-15 = assay: Cytotoxicity against human HCT15 cells assessed as cell growth at 10 uM relative to control; assay type: functional; settings: read-out: Activity; method in brief: as §2
SW-620 = assay: Cytotoxicity against human SW620 cells assessed as cell growth at 10 uM relative to control; assay type: functional; settings: read-out: Activity
Method in brief: (§3)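 Run in the NCI 60-cell human tumour panel. Cells were exposed to 10 µM compound, and growth was given as a percentage of untreated control cells set to 100%.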

BT-549 = assay: Cytotoxicity against human BT549 cells assessed as cell growth at 10 uM relative to control; assay type: functional; settings: read-out: Activity; method in brief: as §2
[4] = Cytotoxicity against human Hs 578T cells assessed as cell growth at 10 uM relative to control; assay type: functional; settings: read-out: Activity; method in brief: as §2
MCF7 = assay: Cytotoxicity against human MCF7 cells assessed as cell growth at 10 uM relative to control; assay type: functional; settings: read-out: Activity; method in brief: as §2
MDA-MB-231 = assay: Cytotoxicity against human MDA-MB-231 cells assessed as cell growth at 10 uM relative to control; assay type: functional; settings: read-out: Activity; method in brief: as §2
MDA-MB-435 = assay: Cytotoxicity against human MDA-MB-435 cells assessed as cell growth at 10 uM relative to control; assay type: functional; settings: read-out: Activity; method in brief: as §2
T47D = assay: Cytotoxicity against human T47D cells assessed as cell growth at 10 uM relative to control; assay type: functional; settings: read-out: Activity; method in brief: as §3
OVCAR-3 = assay: Cytotoxicity against human OVCAR3 cells assessed as cell growth at 10 uM relative to control; assay type: functional; settings: read-out: Activity; method in brief: as §2
OVCAR-8 = assay: Cytotoxicity against human OVCAR8 cells assessed as cell growth at 10 uM relative to control; assay type: functional; settings: read-out: Activity; method in brief: as §2
SK-OV-3 = assay: Cytotoxicity against human SKOV3 cells assessed as cell growth at 10 uM relative to control; assay type: functional; settings: read-out: Activity; method in brief: as §2
[5] = Cytotoxicity against human 786-O cells assessed as cell growth at 10 uM relative to control; assay type: functional; settings: 786-0, read-out: Activity; method in brief: as §2
A498 = assay: Cytotoxicity against human A498 cells assessed as cell growth at 10 uM relative to control; assay type: functional; settings: read-out: Activity; method in brief: as §2
ACHN = assay: Cytotoxicity against human ACHN cells assessed as cell growth at 10 uM relative to control; assay type: functional; settings: read-out: Activity; method in brief: as §2
CAKI-1 = assay: Cytotoxicity against human CAKI-1 cells assessed as cell growth at 10 uM relative to control; assay type: functional; settings: read-out: Activity; method in brief: as §2
LOX IMVI = assay: Cytotoxicity against human LOXIMVI cells assessed as cell growth at 10 uM relative to control; assay type: functional; settings: read-out: Activity; method in brief: as §2
Malme-3M = assay: Cytotoxicity against human MALME-3M cells assessed as cell growth at 10 uM relative to control; assay type: functional; settings: read-out: Activity; method in brief: as §2
SK-MEL-2 = assay: Cytotoxicity against human SK-MEL-2 cells assessed as cell growth at 10 uM relative to control; assay type: functional; settings: read-out: Activity; method in brief: as §2
SK-MEL-28 = assay: Cytotoxicity against human SK-MEL-28 cells assessed as cell growth at 10 uM relative to control; assay type: functional; settings: read-out: Activity; method in brief: as §2
UACC-257 = assay: Cytotoxicity against human UACC257 cells assessed as cell growth at 10 uM relative to control; assay type: functional; settings: read-out: Activity; method in brief: as §3
UACC-62 = assay: Cytotoxicity against human UACC62 cells assessed as cell growth at 10 uM relative to control; assay type: functional; settings: read-out: Activity; method in brief: as §3
DU-145 = assay: Cytotoxicity against human DU145 cells assessed as cell growth at 10 uM relative to control; assay type: functional; settings: read-out: Activity; method in brief: as §2
PC-3 = assay: Cytotoxicity against human PC3 cells assessed as cell growth at 10 uM relative to control; assay type: functional; settings: read-out: Activity; method in brief: as §2
SF-268 = assay: Cytotoxicity against human SF268 cells assessed as cell growth at 10 uM relative to control; assay type: functional; settings: read-out: Activity; method in brief: as §2
SF-539 = assay: Cytotoxicity against human SF539 cells assessed as cell growth at 10 uM relative to control; assay type: functional; settings: read-out: Activity; method in brief: as §2
SNB-19 = assay: Cytotoxicity against human SNB19 cells assessed as cell growth at 10 uM relative to control; assay type: functional; settings: read-out: Activity; method in brief: as §3
SNB-75 = assay: Cytotoxicity against human SNB75 cells assessed as cell growth at 10 uM relative to control; assay type: functional; settings: read-out: Activity; method in brief: as §3
U-251 = assay: Cytotoxicity against human U251 cells assessed as cell growth at 10 uM relative to control; assay type: functional; settings: read-out: Activity; method in brief: as §3
[6] = Inhibition of human TERT expression in H1299 cells at 1 uM after 24 hrs by secreted alkaline phosphatase reporter gene assay relative to control; values are per cent of control; settings: NCI-H1299
[7] = Inhibition of human TERT expression in H1299 cells at 10 uM after 24 hrs by secreted alkaline phosphatase reporter gene assay relative to control; values are per cent of control; settings: NCI-H1299

SMILES: COC(=O)CNCC(=O)Nc1cccc2c1C(=O)c1c(NC(=O)CNCC(=O)OC)cccc1C2=O
- growth at 1 µM [1]: 84%
- growth at 10 µM [2]: 86%
- growth at 100 µM [3]: 68%
- growth at 10 µM (CCRF-CEM): 64.4%
- growth at 10 µM (HL-60(TB)): 107%
- growth at 10 µM (K562): 97.1%
- growth at 10 µM (MOLT-4): 83.8%
- growth at 10 µM (RPMI-8226): 37.4%
- growth at 10 µM (A549): 94.3%
- growth at 10 µM (HOP-62): 108%
- growth at 10 µM (HOP-92): 75.8%
- growth at 10 µM (NCI-H23): 95.2%
- growth at 10 µM (COLO 205): 102%
- growth at 10 µM (HCC 2998): 106%
- growth at 10 µM (HCT-15): 94.3%
- growth at 10 µM (SW-620): 109%
- growth at 10 µM (BT-549): 99.9%
- growth at 10 µM [4]: 104%
- growth at 10 µM (MCF7): 89.5%
- growth at 10 µM (MDA-MB-231): 90.2%
- growth at 10 µM (MDA-MB-435): 102%
- growth at 10 µM (T47D): 83.8%
- growth at 10 µM (OVCAR-3): 89.9%
- growth at 10 µM (OVCAR-8): 96.3%
- growth at 10 µM (SK-OV-3): 104%
- growth at 10 µM [5]: 103%
- growth at 10 µM (A498): 85.2%
- growth at 10 µM (ACHN): 90.7%
- growth at 10 µM (CAKI-1): 83.8%
- growth at 10 µM (LOX IMVI): 88.2%
- growth at 10 µM (Malme-3M): 102%
- growth at 10 µM (SK-MEL-2): 107%
- growth at 10 µM (SK-MEL-28): 127%
- growth at 10 µM (UACC-257): 92.4%
- growth at 10 µM (UACC-62): 90.3%
- growth at 10 µM (DU-145): 107%
- growth at 10 µM (PC-3): 76.6%
- growth at 10 µM (SF-268): 100%
- growth at 10 µM (SF-539): 91.9%
- growth at 10 µM (SNB-19): 95.3%
- growth at 10 µM (SNB-75): 89.9%
- growth at 10 µM (U-251): 93.7%
- level, % of control [6]: 111%
- level, % of control [7]: 93%

SMILES: CCN(CC)CC(=O)Nc1cccc2c1C(=O)c1c(NC(=O)CN(CC)CC)cccc1C2=O
- growth at 1 µM [1]: 86%
- growth at 10 µM [2]: 78%
- growth at 100 µM [3]: 50%
- growth at 10 µM (CCRF-CEM): 84.6%
- growth at 10 µM (HL-60(TB)): 94.7%
- growth at 10 µM (K562): 106%
- growth at 10 µM (MOLT-4): 91.2%
- growth at 10 µM (RPMI-8226): 68.5%
- growth at 10 µM (A549): 91.7%
- growth at 10 µM (HOP-62): 88.3%
- growth at 10 µM (HOP-92): 93.5%
- growth at 10 µM (NCI-H23): 97.1%
- growth at 10 µM (COLO 205): 114%
- growth at 10 µM (HCC 2998): 103%
- growth at 10 µM (HCT-15): 93.4%
- growth at 10 µM (SW-620): 104%
- growth at 10 µM (BT-549): 97.4%
- growth at 10 µM [4]: 111%
- growth at 10 µM (MCF7): 88.7%
- growth at 10 µM (MDA-MB-231): 91.2%
- growth at 10 µM (MDA-MB-435): 103%
- growth at 10 µM (T47D): 84.8%
- growth at 10 µM (OVCAR-3): 161%
- growth at 10 µM (OVCAR-8): 91.2%
- growth at 10 µM (SK-OV-3): 103%
- growth at 10 µM [5]: 86.4%
- growth at 10 µM (A498): 93.3%
- growth at 10 µM (ACHN): 91.9%
- growth at 10 µM (CAKI-1): 88.3%
- growth at 10 µM (LOX IMVI): 89.3%
- growth at 10 µM (Malme-3M): 112%
- growth at 10 µM (SK-MEL-2): 84%
- growth at 10 µM (SK-MEL-28): 117%
- growth at 10 µM (UACC-257): 105%
- growth at 10 µM (UACC-62): 93.5%
- growth at 10 µM (DU-145): 137%
- growth at 10 µM (PC-3): 89.1%
- growth at 10 µM (SF-268): 138%
- growth at 10 µM (SF-539): 91.7%
- growth at 10 µM (SNB-19): 94.1%
- growth at 10 µM (SNB-75): 81.7%
- growth at 10 µM (U-251): 100%
- level, % of control [6]: 86%
- level, % of control [7]: 84%
